Reference: ChEMBL document CHEMBL1156462, “Seco-pregnane steroids target the subgenomic RNA of alphavirus-like RNA viruses” (Proc Natl Acad Sci U S A, 2007)
Activity calls are given as the source filed them. No cut-off for these calls is given here.

Columns and labels:
[1] = test system: Reovirus sp.; assay: Antiviral activity against Reovirus in CIK cells assessed as inhibition of virus-induced cytopathogenicity; format: functional, organism-based
Summary of the method: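 Cells seeded at 2 × 10⁵ per well 24 h before use (BHK-21 for GETV, H9 for HIV, CIK for Reovirus, 983A for adenovirus, Veto for measles virus). Infected at a dose giving 100% cytopathic effect at 3 dpi; virus premixed with compound at final 100, 50, 10, 3, 2, 1.5, 1, 0 nM. Infected and uninfected untreated controls on each plate.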

[2] = Selectivity index, ratio of CC50 for BHK21 cells to EC50 for Sindbis virus; format: toxicity, cell-based, BHK-21; conditions: hamster, read-out: Ratio CC50/EC50
Summary of the method: (§1)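 SINV XJ-160 at 2 × 10⁵ pfu/ml was premixed with compound for 15 min. It was then adsorbed 1 h to BHK-21 cells, MOI 0.01, in quadruplicate. Cells were washed and kept in DMEM/5% FBS at 37°C. CC50 was 50% inhibition of uninfected BHK-21 proliferation. Index = CC50/EC50.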

[3] = test system: Tobacco mosaic virus; assay: Inhibition of TMV U1 multiplication in tobacco BY2 protoplast at 30 nM assessed as inhibition of local lesions on Chenopodium quinoa leaves by local lesion assay after 3 days postinfection; format: functional; conditions: U1, 72 h
Summary of the method: (§2)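 TMV premixed with compound at a range of concentrations used to inoculate tobacco BY-2 protoplasts; virus multiplication then assayed by counting local lesions on the local lesion host Chenopodium quinoa.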

[4] = Selectivity index, ratio of CC50 for BHK21 cells to EC50 for Getah virus; format: toxicity, cell-based, BHK-21; conditions: hamster, read-out: Ratio CC50/EC50
Summary of the method: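 Getah virus was tested on BHK-21 cells seeded at 2 × 10⁵ per well 24 h before use, infected at a dose giving 100% CPE at 3 dpi. Compound was premixed with virus at final 100–0 nM. EC50 was taken as 50% inhibition of cytopathogenicity. Index = 50% cytotoxicity concentration/EC50.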

[5] = Cytotoxicity against hamster BHK21 cells; format: cell-based, Mesocricetus auratus, BHK-21
[6] = test system: Tobacco mosaic virus; assay: Antiviral activity against TMV U1 infected Nicotiana tabacum cv K326 plant leaves assessed as inhibition of systemic virus infection; format: functional, organism-based
[7] = test system: Tobacco mosaic virus; assay: Inhibition of TMV U1 multiplication in tobacco BY2 protoplast at 20 nM assessed as inhibition of local lesions on Chenopodium quinoa leaves by local lesion assay after 3 days postinfection; format: functional; conditions: U1, 72 h; summary of the method: as §2
[8] = Selectivity index, ratio of CC50 for hamster BHK21 cells to EC50 for Sindbis virus XJ160; format: toxicity, cell-based, BHK-21; conditions: read-out: Ratio CC50/EC50; summary of the method: as §1
[9] = test system: Sindbis virus; assay: Reduction of Sindbis virus infection-induced mortality rate in newborn BALB/c mouse assessed as survivors at 100 mg/kg administered 1 hr before infection after 7 days; format: functional
Summary of the method: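 Newborn BALB/c mice, 2–3 days old, ≈2 g, received 20 μl compound at 100 mg/kg BW 1 or 4 h before intracerebral inoculation with 20 μl containing 100 × LD50 SINV. There were 11 mice per group, with survivors counted at 3, 4, 5, 6 and 7 days.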

[10] = test system: Sindbis virus; assay: Decrease in Sindbis virus XJ160 accumulation in BHK21 cells […] by ELISA; format: functional, organism-based; conditions: XJ160, BHK-21
Summary of the method: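 BHK-21 cells inoculated with SINV XJ-160 premixed with compound (MOI 0.01, 15-min pretreatment, 1-h adsorption). Virus accumulation measured by ELISA as blank-subtracted OD₄₅₀, averaged over nine repeats per concentration.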

[11] = test system: Japanese encephalitis virus; assay: Antiviral activity against Japanese encephalitis virus in C6 cells assessed as inhibition of virus-induced cytopathogenicity; format: functional, organism-based
[12] = test system: Tobacco mosaic virus; assay: Reduction of coat protein sgRNA level in TMV U1 infected tobacco BY2 protoplast at 50 nM administered after 4 hrs postinfection; format: functional, organism-based
Summary of the method: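 BY-2 protoplasts infected with TMV supplemented with compound up to 50 nM; total RNA extracted by TRIzol 4 h after infection, and CP sgRNA, I₂ sgRNA and genomic RNA detected by Northern blot with CP gene probe, 28S rRNA as loading control.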

[13] = test system: Tobacco mosaic virus; assay: Inhibition of TMV U1 multiplication in tobacco BY2 protoplast at 30 nM assessed as local lesion size on Chenopodium quinoa leaves by local lesion assay; format: functional
[14] = test system: Tobacco mosaic virus; assay: Inhibition of TMV U1 multiplication in tobacco BY2 protoplast at 10 nM assessed as inhibition of local lesions on Chenopodium quinoa leaves by local lesion assay after 3 days postinfection; format: functional; conditions: U1, 72 h; summary of the method: as §2
[15] = test system: Tobacco mosaic virus; assay: Decrease in TMV U1 coat protein level in TMV infected tobacco BY2 protoplast at 50 nM by Western blot analysis; format: functional, organism-based
Summary of the method: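 BY-2 protoplasts (5 ml, 1.5 × 10⁶/ml) infected with TMV pretreated with compound; total protein extracted and coat protein detected by Western blot.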

For `CO[C@@H]1C[C@H](O[C@H]2CC[C@@]3(C)C(=CC[C@H]4C(=O)OC5CO[C@]6(C)OC=C(CC[C@@H]43)[C@H]56)C2)O[C@H](C)[C@H]1O[C@H]1C[C@H](O)[C@H](O[C@@H]2C[C@@H](OC)[C@H](O[C@@H]3O[C@H](CO)[C@@H](O[C@@H]4O[C@H](CO)[C@@H](O)[C@H](O)[C@H]4O)[C@H](O)[C@H]3O)[C@@H](C)O2)[C@@H](C)O1` (stereo not given in full) [PANICULATUMOSIDE C], the EC50 [1] was > 25 µM, the selectivity ratio [2] was 11000 and the inhibition at 0.03 µM [3] was 72%. The selectivity ratio [4] was 16500, the CC50 [5] was 16.5 µM and the Activity [6] was “Active”. For the same compound, the inhibition at 0.02 µM [7] was 40%, the selectivity ratio [8] was 11000 and the Activity [9] was 100%. For the same compound, the EC50 [10] was 1.5 nM, the EC50 [11] was > 25 µM and the Activity [12] was “Active”. The Activity [13] was 1.1 mm, the inhibition at 0.01 µM [14] was 19% and the Activity [15] was “Active”.
